Calls of active or inactive are those of the source.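 The calls were made as follows, unless noted: active = potentiation averaged over duplicate wells exceeding buffer-only control mean by more than 3 SD; inactive = the rest.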

Test [1] is described as follows: thallium flux activation in parental CHO cells, counter-screen for KCNQ1 potentiator project (AID 493006;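 active = duplicate-averaged activation above buffer control mean plus 5 SD of those controls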;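 as to activation: fluorescence ratio of max minus min over baseline after K+ and Tl+ depolarization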). As to conditions: parental CHO-K1 cells, FluxOR thallium flux, at 10 µM; hits give high values. In outline:
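Material: parental CHO-K1 cells, FluxOR dye-loaded; Also added: Potassium/thallium depolarization pulse; Schedule: overnight 37 °C plating, 90 min dye, 20 min dark compound; Signal: kinetic FluxOR fluorescence, 10 s baseline, 110 s after stimulus.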
(In general: Counterscreens check selectivity or assay interference.)

In test [2] the target is Potassium voltage-gated channel subfamily KQT member 1 (Homo sapiens) (UniProt P51787). Nature of the test: KCNQ1 potassium channel potentiators, confirmation, FluxOR thallium flux, CHO cells, duplicates (AID 493007).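 As to outcome: cells depolarized by a potassium plus thallium sulfate stimulus after compound.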 As to conditions: KCNQ1 cell line, FluxOR thallium flux fluorescence, at 10 µM; hits give high values, % of reference activator effect, buffer zero. In outline:
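System: KCNQ1-expressing CHO cell line; technique: kinetic thallium influx fluorescence with FluxOR dye, 10 s baseline, 110 s post-stimulus; timing: dye 90 min then compound 20 min, both at room temperature; controls: buffer-only wells as 0% and R-L3 activator as 100%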

The target in test [3] is Potassium voltage-gated channel subfamily KQT member 2 (Rattus norvegicus) (UniProt O88943). Kind of test: rat KCNQ2 channel potentiation, selectivity assay for KCNQ1 potentiator project, KCNQ2-CHO-K1 cells (AID 493009;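 active = mean duplicate potentiation above the buffer control mean plus 5 SD of buffer wells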;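 also: assay conditions were tuned for KCNQ1 rather than KCNQ2 modulators; signal is max minus min fluorescence divided by baseline after thallium stimulus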). As to conditions: FluxOR thallium flux fluorescence, at 10 µM; hits give high values, scaled: buffer 0, activator control 100.
Chain of Potassium voltage-gated channel subfamily KQT member 2 (Rattus norvegicus) (O88943 whole entry, looked up): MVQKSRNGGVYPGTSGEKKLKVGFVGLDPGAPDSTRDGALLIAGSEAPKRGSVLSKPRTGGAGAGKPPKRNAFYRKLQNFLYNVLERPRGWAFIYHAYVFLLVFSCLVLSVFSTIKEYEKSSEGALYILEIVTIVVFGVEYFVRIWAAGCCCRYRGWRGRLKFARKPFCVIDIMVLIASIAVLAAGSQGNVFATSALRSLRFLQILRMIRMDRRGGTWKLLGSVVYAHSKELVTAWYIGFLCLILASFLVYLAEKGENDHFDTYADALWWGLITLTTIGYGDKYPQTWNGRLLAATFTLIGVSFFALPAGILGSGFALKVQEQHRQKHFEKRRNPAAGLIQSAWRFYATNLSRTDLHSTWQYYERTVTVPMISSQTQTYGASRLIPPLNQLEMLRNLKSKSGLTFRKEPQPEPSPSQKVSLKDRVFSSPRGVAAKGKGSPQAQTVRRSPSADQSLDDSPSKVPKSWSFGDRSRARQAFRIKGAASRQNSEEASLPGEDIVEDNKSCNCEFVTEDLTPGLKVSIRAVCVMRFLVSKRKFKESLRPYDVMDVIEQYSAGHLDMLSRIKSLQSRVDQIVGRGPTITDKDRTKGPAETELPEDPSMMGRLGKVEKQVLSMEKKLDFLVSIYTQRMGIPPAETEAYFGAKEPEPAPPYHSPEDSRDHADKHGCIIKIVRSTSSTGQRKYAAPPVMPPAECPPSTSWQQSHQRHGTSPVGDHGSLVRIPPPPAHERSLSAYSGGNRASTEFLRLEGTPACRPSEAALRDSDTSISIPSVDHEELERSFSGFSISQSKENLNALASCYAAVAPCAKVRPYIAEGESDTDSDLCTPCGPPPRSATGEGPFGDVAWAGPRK
Test [4] concerns the target Potassium voltage-gated channel subfamily KQT member 1 (Homo sapiens) (UniProt P51787). Kind of test: KCNQ1 channel current potentiators, confirmation, orthogonal assay for KCNQ1 potentiator project, IonWorks patch clamp, KCNQ1-CHO cells (AID 493184;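 active = current rise at least 3 SD above the untreated control mean in each of two repeat wells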). As to conditions: automated patch clamp current, at 10 µM; hits give high values. The procedure, abridged:
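Test system: KCNQ1-expressing CHO cells. Medium: pH 7.4 external bath. Probe or stimulus: voltage step from -90 mV holding to +40 mV, 2,000 ms. Compound: 10 µM final, single point. Detection: automated perforated-patch electrophysiology. Read-out: percent current increase versus pre-compound level. Repeats: two replicates.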
A general note: The patch-clamp technique gives a direct electrical read-out from membranes.

Chain of Potassium voltage-gated channel subfamily KQT member 1 (Homo sapiens) (P51787 whole entry, looked up): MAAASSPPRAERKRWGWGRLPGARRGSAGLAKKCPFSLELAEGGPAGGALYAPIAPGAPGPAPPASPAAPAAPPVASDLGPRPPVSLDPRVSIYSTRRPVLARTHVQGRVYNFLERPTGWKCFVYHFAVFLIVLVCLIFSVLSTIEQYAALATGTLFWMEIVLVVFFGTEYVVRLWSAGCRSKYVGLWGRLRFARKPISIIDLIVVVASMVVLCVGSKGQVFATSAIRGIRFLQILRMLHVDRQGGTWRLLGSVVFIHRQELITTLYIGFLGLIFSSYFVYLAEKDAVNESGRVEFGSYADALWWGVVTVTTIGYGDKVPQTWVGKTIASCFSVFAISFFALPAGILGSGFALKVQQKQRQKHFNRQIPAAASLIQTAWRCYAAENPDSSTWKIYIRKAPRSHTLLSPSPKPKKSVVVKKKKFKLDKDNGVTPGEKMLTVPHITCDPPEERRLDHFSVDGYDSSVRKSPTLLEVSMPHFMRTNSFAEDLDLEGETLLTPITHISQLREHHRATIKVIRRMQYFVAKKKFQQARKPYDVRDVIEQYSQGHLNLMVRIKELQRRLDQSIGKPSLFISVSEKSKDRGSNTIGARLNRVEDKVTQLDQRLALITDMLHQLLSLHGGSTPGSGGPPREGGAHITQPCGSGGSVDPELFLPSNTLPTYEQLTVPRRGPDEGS

Take `CC1CN(c2nc(-c3ccc(Br)cc3)nnc2-c2ccccc2)CC(C)N1` (stereo not given): the outcome in test [1], in test [2], in test [3] and in test [4] was inactive.

With `COc1ccc(NC(=O)CN(C)C(=O)c2ccc(N3CCOCC3)c([N+](=O)[O-])c2)cc1`, the activation in test [1] is 151% (active). In addition, the potentiation in test [2] was 22% (active); in test [3], 186% (active). Moreover, in test [4], the outcome was inactive.

Regarding `CC1(C)N=C(N)NC(Nc2cccc(Br)c2)=N1`, the outcome in test [1], in test [2], in test [3] and in test [4] was inactive.

Regarding `O=S1(=O)Nc2c(ccc3cccnc23)-c2ccccc21`, the outcome in test [1] and in test [4] was inactive. Moreover, the potentiation in test [2] was 21% (active); in test [3], 154% (active).

As to `S=c1sc2c(Cl)ncnc2n1-c1ccccc1`, the activation in test [1] is 302% (active). Further, the potentiation in test [2] was 146% (active); in test [3], 364% (active). For the same compound, the outcome in test [4] was inactive.

For `N#CC(c1ccc(Cl)cc1)c1ccc2c(C(F)(F)F)cc(C(F)(F)F)nc2n1` (stereo not given), the activation in test [1] is 296% (active). Also, the potentiation in test [2] was 145% (active); in test [3], 407% (active). Also, the outcome in test [4] was inactive.

Take `CC(C)CC(=O)O/N=C1\C(=O)N(c2ccccc2)c2ccccc21`: the result in test [1], in test [2], in test [3] and in test [4] was inactive.

Consider `CC1CCN(C(=S)NC(=O)c2ccccc2)CC1`, for which the outcome in test [1], in test [2] and in test [4] was inactive. Further, the potentiation in test [3] is 150% (active).

On to `CCN(C(=S)NC(=O)c1ccccc1Br)C1CCCCC1`, for which the activation in test [1] is 358% (active). Besides, the potentiation was 124% (active) in test [2] and 370% (active) in test [3]. Moreover, in test [4], the outcome was inactive.

As to `NC(=O)CSc1nnc(-c2ccccc2Br)n1-c1cccc(C(F)(F)F)c1`, the result in test [1], in test [3] and in test [4] was inactive. Also, in test [2], the potentiation was 43.5% (active).

As for `O=C1c2cccc3cccc(c23)C(=O)C1(O)O`, the outcome in test [1], in test [2], in test [3] and in test [4] was inactive.

Consider `COc1ccc(CNC(=O)C2CC(c3cccc(OC)c3)=NO2)cc1` (stereo not given), for which the outcome in test [1], in test [2], in test [3] and in test [4] was inactive.

On to `Cc1cc(C=NCCO)c(C)n1-c1cc(Cl)ccc1Cl`, for which the outcome in test [1], in test [2], in test [3] and in test [4] was inactive.

Take `Oc1c(Br)cc(Br)cc1C=Nc1ccc2c(c1)OCCO2`: the activation in test [1] was 159% (active). The outcome in test [2], in test [3] and in test [4] was inactive.

For the compound `O=C(COc1ccccc1Cl)N(Cc1cccs1)C1CCS(=O)(=O)C1` (stereo not given), the result in test [1], in test [2], in test [3] and in test [4] was inactive.

Regarding `Cn1c(=NC(=O)c2ccco2)sc2cccc(F)c21`, the outcome in test [1], in test [2], in test [3] and in test [4] was inactive.

Take `Cc1ccccc1NS(=O)(=O)c1ccc2[nH]cc(C(=O)N(C)Cc3ccco3)c(=O)c2c1`: the result in test [1], in test [3] and in test [4] was inactive. In addition, in test [2], the potentiation is 44% (active).

Regarding `O=c1[nH]c(Nc2ccccc2)cc2cc(Br)ccc12`, the outcome in test [1], in test [2], in test [3] and in test [4] was inactive.

`COc1ccc(-c2csc(NC(=S)NC(=O)c3ccco3)n2)cc1`: the activation in test [1] was 264% (active). Further, the figures for the potentiation in test [2] and in test [3] were 80.5% (active) and 216% (active), respectively. In test [4], the outcome was inactive.

Consider `Cc1noc(C)c1CSc1ncnc2sc(C)c(C)c12`, for which the result in test [1], in test [2], in test [3] and in test [4] was inactive.

Turning to `O=C(NC(=S)N1CCN(c2ccccc2)CC1)c1ccccc1`, the activation in test [1] was 226% (active). Also, the potentiation in test [2] is 71% (active); in test [3], 281% (active). Further, the result in test [4] was inactive.

With `CC1CCN(C(=S)NC(=O)c2ccc(C(C)(C)C)cc2)CC1`, the activation in test [1] is 165% (active). The results for the potentiation in test [2] and in test [3] were 85.5% (active) and 284% (active), respectively. Further, the result in test [4] was inactive.

Consider `CN1CCN(C(=O)/C(=C/c2ccccc2)c2ccccc2)CC1`, for which the result in test [1], in test [2], in test [3] and in test [4] was inactive.

`CC(O)Cc1cn([C@@H](CCCCN)C(=O)N2CCNCC2)nn1` (stereo not given in full): the result in test [1], in test [2], in test [3] and in test [4] was inactive.

Regarding `Cc1cccc(Nc2ccccc2C(=O)OCC(=O)N(C)C2CCS(=O)(=O)C2)c1C` (stereo not given), the outcome in test [1], in test [2], in test [3] and in test [4] was inactive.

With `CC1CCc2c(sc3[nH]c(=S)n(C)c(=O)c23)C1` (stereo not given), the activation in test [1] is 446% (active). The potentiation is 254% (active) in test [2] and 552% (active) in test [3]. Besides, in test [4], the result was inactive.

Consider `CC(C)COn1c(=S)[nH]c2ccccc2c1=O`, for which the activation in test [1] was 164% (active). Besides, the outcome in test [2] and in test [4] was inactive. For the same compound, in test [3], the potentiation was 198% (active).

As for `O=C(NC(=S)N1CCN(C/C=C/c2ccccc2)CC1)c1c(F)cccc1F`, in test [1], the activation is 139% (active). Further, in test [2], the potentiation is 28.5% (active). The result in test [3] and in test [4] was inactive.

Regarding `CCOC(=O)c1c(NC(=S)NC(=O)c2ccco2)sc2c1CCCC2`, the outcome in test [1], in test [2], in test [3] and in test [4] was inactive.

As for `COc1ccc(NC(=O)C(=O)NNC(=O)c2cccs2)cc1`, in test [1], the activation is 177% (active). For the same compound, the potentiation is 24.5% (active) in test [2] and 187% (active) in test [3]. Besides, the outcome in test [4] was inactive.

For the origin of these results see PubChem BioAssay.
